From ChEMBL document CHEMBL1156988, “Synthesis and antibacterial studies of binaphthyl-based tripeptoids. Part 1” (2010)
In brackets after ≈: the same amount, converted by molar mass.

Columns and labels:
Staphylococcus aureus [1] = experiment: Antibacterial activity against Staphylococcus aureus 6538P after overnight incubation; format: functional; conditions: Staphylococcus aureus, 6538P; read-out: MIC
Outline: (§1)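 Strains were grown in Luria Broth. Overnight stationary-phase cultures were diluted 1:1000 into fresh medium with twofold compound dilutions, highest typically 128 µg/ml, in 96-well plates. Incubated overnight at 37 °C. MIC recorded as the […].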

[2] = tested on: Staphylococcus epidermidis; experiment: Antibacterial activity against Staphylococcus epidermidis ATCC 700562 after overnight incubation; format: functional
Enterococcus faecium [3] = experiment: Antibacterial activity against vancomycin-resistant Enterococcus faecium 243 after overnight incubation; conditions: Enterococcus faecium, 243; read-out: MIC
Enterococcus faecium [4] = experiment: Antibacterial activity against vancomycin-resistant Enterococcus faecium 449 after overnight incubation; conditions: Enterococcus faecium, 449; read-out: MIC
Enterococcus faecium [5] = experiment: Antibacterial activity against vancomycin-resistant Enterococcus faecium 820 after overnight incubation; conditions: Enterococcus faecium, 820; read-out: MIC
Enterococcus faecium [6] = experiment: Antibacterial activity against vancomycin-resistant Enterococcus faecium 987 after overnight incubation; conditions: Enterococcus faecium, 987; read-out: MIC
Staphylococcus aureus [7] = experiment: Antibacterial activity against vancomycin intermediate Staphylococcus aureus after overnight incubation; format: functional; outline: as §1
Staphylococcus aureus [8] = experiment: Antibacterial activity against vancomycin intermediate Staphylococcus aureus after 24 hrs; format: functional
Outline: (§2)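 Broth microdilution in cation-adjusted Mueller Hinton II broth, inoculum 1 × 10^6 CFU/mL. Inoculum was added 1:1 to twofold serial compound dilutions in triplicate wells. Plates were incubated 24 h at 37 °C. MIC was taken as the lowest dilution giving complete growth inhibition. Strains: wild type ATCC 6538P, Mu50 ATCC 700699, MRSA ATCC 43300.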

Staphylococcus aureus [9] = experiment: Antibacterial activity against methicillin sensitive Staphylococcus aureus after 24 hrs; format: functional; outline: as §2
Staphylococcus aureus [10] = experiment: Antibacterial activity against methicillin-resistant Staphylococcus aureus ATCC 43300 after 24 hrs; format: functional; conditions: ATCC 43300, 24 h; outline: as §2
[11] = tested on: Staphylococcus epidermidis; experiment: Antibacterial activity against Staphylococcus epidermidis ATCC 700562 after 24 hrs; format: functional; conditions: ATCC 700562, 24 h
Outline: (§3)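 Micro-broth dilution in cation-adjusted Mueller Hinton II broth, inoculum 1 × 10^6 CFU per mL, added to triplicate wells of twofold serially diluted compound. Incubated 24 h at 37 °C. MIC taken as the lowest dilution giving complete growth inhibition.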

Enterococcus faecium [12] = experiment: Antibacterial activity against vancomycin-resistant clinical isolate Enterococcus faecium after 24 hrs; format: functional
Enterococcus faecium [13] = experiment: Antibacterial activity against vancomycin sensitive clinical isolate Enterococcus faecium after 24 hrs; format: functional
Staphylococcus aureus [14] = experiment: Antibacterial activity against Staphylococcus aureus 6538P after 24 hrs; format: functional; outline: as §3
Enterococcus faecium [15] = experiment: Antibacterial activity against vancomycin-resistant Enterococcus faecium 243 after 24 hrs; conditions: Enterococcus faecium, 243, 24 h
Enterococcus faecium [16] = experiment: Antibacterial activity against vancomycin-resistant Enterococcus faecium 449 after 24 hrs; conditions: Enterococcus faecium, 449, 24 h
Enterococcus faecium [17] = experiment: Antibacterial activity against vancomycin-resistant Enterococcus faecium 820 after 24 hrs; conditions: Enterococcus faecium, 820, 24 h
Enterococcus faecium [18] = experiment: Antibacterial activity against vancomycin-resistant Enterococcus faecium 987 after 24 hrs; conditions: Enterococcus faecium, 987, 24 h

Row | Structure (SMILES) | MIC (Staphylococcus aureus [1]) [mg/L] | MIC [2] [mg/L] | MIC (Enterococcus faecium [3]) [mg/L] | MIC (Enterococcus faecium [4]) [mg/L] | MIC (Enterococcus faecium [5]) [mg/L] | MIC (Enterococcus faecium [6]) [mg/L] | further results
1 | CC(C)CCOc1ccc2ccccc2c1-c1c(OCC(=O)N[C@H](CCCNC(=N)N)C(=O)N[C@H](CCCNC(=N)N)C(=O)N[C@@H](CC(C)C)C(=O)OCc2ccccc2)ccc2ccccc12.Cl.Cl | 1.95 | 19.5 | 62.5 | 31.3 | 15.6 | 31.3 | 
2 | C=CCOc1ccc2ccccc2c1-c1c(OCC(=O)NCC(=O)NCC(=O)N[C@@H](CC=C)C(=O)OCc2ccccc2)ccc2ccccc12 | 3.9 (≈ 5.69 µM) | 3.9 (≈ 5.69 µM) | 62.5 (≈ 91.1 µM) | 31.3 (≈ 45.6 µM) | 15.6 (≈ 22.7 µM) | 31.3 (≈ 45.6 µM) | 
3 | CC(C)CCOc1ccc2ccccc2c1-c1c(OCC(=O)N[C@H](CCCCN)C(=O)N[C@H](CCCNC(=N)N)C(=O)N[C@@H](CC(C)C)c2ncc(Cc3ccccc3)o2)ccc2ccccc12.Cl.Cl |  |  |  |  |  |  | MIC (Staphylococcus aureus [7]; read-out: MIC): 4 mg/L
4 | CNC(=N)NCCC[C@@H](NC(=O)[C@@H](CCCCN)NC(=O)COc1ccc2ccccc2c1-c1c(OCCC(C)C)ccc2ccccc12)C(=O)N[C@@H](CC(C)C)C(=O)OCc1ccccc1.Cl.Cl | 3.13 | 3.13 | 25 | 25 | 25 | 25 | 
5 | CC(C)CCOC(=O)[C@H](CC(C)C)NC(=O)[C@@H](CCCNC(=N)N)NC(=O)[C@@H](CCCCN)NC(=O)COc1ccc2ccccc2c1-c1c(OCCC(C)C)ccc2ccccc12.Cl.Cl |  |  |  |  |  |  | MIC (Staphylococcus aureus [7]; read-out: MIC): 4 mg/L
6 | CC(C)CCOc1ccc2ccccc2c1-c1c(OCC(=O)N[C@H](CCCCN)C(=O)N[C@@H](CCCNC(=N)N)C(=O)N[C@H](CC(C)C)C(=O)OCc2ccccc2)ccc2ccccc12.Cl.Cl |  |  |  |  |  |  | MIC (Staphylococcus aureus [8]): 6 mg/L; MIC (Staphylococcus aureus [9]): 6 mg/L; MIC (Staphylococcus aureus [10]): 6 mg/L; MIC [11]: 3 mg/L; MIC (Enterococcus faecium [12]): 2 mg/L; MIC (Enterococcus faecium [13]): 16 mg/L; MIC (Staphylococcus aureus [14]): 3.9 mg/L; MIC (Enterococcus faecium [15]): 15.6 mg/L; MIC (Enterococcus faecium [16]): 15.6 mg/L; MIC (Enterococcus faecium [17]): 7.8 mg/L; MIC (Enterococcus faecium [18]): 15.6 mg/L
7 | CN[C@H](CC(C)C)C(=O)N[C@H]1C(=O)N[C@@H](CC(N)=O)C(=O)N[C@H]2C(=O)N[C@H]3C(=O)N[C@H](C(=O)N[C@H](C(=O)O)c4cc(O)cc(O)c4-c4cc3ccc4O)[C@H](O)c3ccc(c(Cl)c3)Oc3cc2cc(c3O[C@@H]2O[C@H](CO)[C@@H](O)[C@H](O)[C@H]2O[C@H]2C[C@](C)(N)[C@H](O)[C@H](C)O2)Oc2ccc(cc2Cl)[C@H]1O [VANCOMYCIN] | 1.56 (≈ 1.08 µM) | 3.13 (≈ 2.16 µM) | 1.56 (≈ 1.08 µM) | > 25 | > 25 | 3.13 (≈ 2.16 µM) | MIC (Staphylococcus aureus [7]): 6 mg/L (≈ 4.14 µM)
8 | CC(C)CCOc1ccc2ccccc2c1-c1c(OCC(=O)N[C@H](CCCCN)C(=O)N[C@H](CCCCN)C(=O)N[C@@H](CC(C)C)C(=O)OCc2ccccc2)ccc2ccccc12.Cl.Cl | 1.95 | 1.95 | 62.5 | 31.3 | 26.1 | 62.5 | 
